These results are taken from ChEMBL document CHEMBL1131528, “Effect of steroids on DNA synthesis in an in vitro replication system: initial quantitative structure-activity relationship studies and construction of a non-estrogen receptor pharmacophore” (J Med Chem, 1998).

SMILES strings stand for the structures.

The test system of the first experiment is Nucleic Acid. The experiment can be described thus: (§1) The compound was tested in vitro for its ability to initiate DNA replication. The class given is functional. Conditions: Homo sapiens. The procedure, abridged:
(§2)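 Steroid dissolved in 100% ethanol, diluted with water (final ethanol ≤0.1%), tested at 10 nM in a HeLa cell extract in vitro replication system (extracts estrogen and progesterone receptor-negative) with plasmid template pX24 (hamster DHFR origin) or 30.4 (random human cDNA fragment). Compound preincubated with template DNA and precursor nucleotides, then remaining components added to start replication. DNA purified; synthesis measured by DpnI resistance assay with phosphoimager densitometry; expressed as % of untreated control, mean ± SD of at least two experiments.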
Molecule `C[C@]12CC[C@@H]3c4ccc(O)c(O)c4CCC3[C@@H]1CC[C@@H]2O` (single isomer, unassigned) returned a DNA of 53%.
In turn, `C[C@]12CC[C@@H]3c4ccc(O)cc4CC[C@H]3[C@@H]1CC(=O)[C@@H]2O` had a DNA of 99%.
Consider `C[C@]12CC[C@@H]3c4ccc(O)cc4CC[C@H]3[C@@H]1C[C@@H](O)[C@@H]2O`, for which the DNA came to 144%.
Still for that read-out and setting: next, `C[C@]12CC[C@H]3C(CCC4=CC(=O)CC[C@@]43C)[C@@H]1CC[C@@H]2O` (single isomer, unassigned): 72%; `C[C@]12CC[C@@H]3c4ccc(O)cc4CC[C@H]3[C@@H]1C[C@H](O)[C@H]2O`: 200%; `C[C@]12CC[C@@H]3c4ccc(O)cc4CC[C@H]3[C@@H]1C[C@@H](O)[C@H]2O`: 103%.
On to `C[C@]12CC[C@@H]3c4cc(O)c(O)cc4CCC3[C@@H]1CC[C@@H]2O` (single isomer, unassigned), for which the DNA came to 52%.

Another experiment has as its system Nucleic Acid. The description is as §1. The class given is nucleic-acid assay. Conditions: Homo sapiens. The procedure, abridged: as §2
As for `CC(=O)[C@H]1CC[C@H]2[C@@H]3CCC4=CC(=O)CC[C@]4(C)[C@H]3CC[C@]12C`, the DNA was determined as 115%.
`C[C@]12CC[C@@H]3c4ccc(O)cc4CC[C@H]3[C@@H]1C[C@@H](O)[C@@H]2O` came in with a DNA of 118%.
In the case of `COc1ccc2c(c1OC)CC[C@@H]1[C@@H]2CC[C@]2(C)C(=O)CC[C@@H]12`, the DNA turned out to be 63%.
As for `C[C@]12CC[C@@H]3c4ccc(O)cc4CC[C@H]3[C@@H]1CCC2=O`, the DNA was 108%.
Regarding `C[C@]12CC[C@@H]3c4ccc(O)cc4CC[C@H]3[C@@H]1C[C@@H](O)C2=O`, the DNA is 150%.
In the case of `C[C@]12CC[C@@H]3c4cc(O)c(O)cc4CC[C@H]3[C@@H]1CCC2=O`, the DNA stood at 92%.
For the molecule `COc1c(O)ccc2c1CC[C@@H]1[C@@H]2CC[C@]2(C)C(=O)CC[C@@H]12`, the DNA was found to be 53%.
